Compound activity from PubChem.
NOD2 RIPK2 PPI: inhibitors of human NOD2-RIPK2 interaction | CHO BLA complementation NOD2-RIPK2, CCF4 ratio | AID 624267 | O43353 | 360,000 tested, 0.38% active | inhibition, % at 4.98 µM; in the data active = inhibition above about 21%;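 also: 0% = vehicle only and 100% = reference blocker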
CHOP inhibitor: CHOP inhibition in unfolded protein response; inhibition, % at 10 µM; 220,000 tested, 3.8% active; AID 2732; CHO-K1 CHOP-promoter luciferase, tunicamycin-induced, 15-18 h;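 active = compounds that reduced the stress-induced luciferase reporter signal by more than about 70% of percent inhibition, limit read from the data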;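 also: 0% = tunicamycin plus vehicle and 100% = wells without tunicamycin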
XBP1 UPR activ: adaptive UPR (XBP1) activation | CHO-XBP1 luciferase reporter, IRE1-XBP1 UPR activation, luminescence; percent of tunicamycin response, DMSO as zero | activation, % at 20 µM | 330,000 tested, 0.33% active | AID 463104;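 active = versus positive control, 20 µM dose yields 30% or more activation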;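 also: 100% = tunicamycin at 10 µg/mL and 0% = DMSO only wells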
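Material: CHO cell line with stable XBP1 luciferase reporter; schedule: 16-18 h cell attachment at 37 °C, then 6 h compound exposure; signal: glow luminescence from Steady-Glo reagent; medium: serum-containing F12 medium, 10% FBS; benchmarks: tunicamycin 10 µg/mL and vehicle-only wells; read-out: percent activation relative to tunicamycin reference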
TLR9-MyD88 inh: TLR9-MyD88 interaction inhibition | CHO BLA complementation TLR9-MyD88, CCF4 FRET ratio | inhibition, % at 4.98 µM | 340,000 tested, 0.21% active;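 active = inhibition above the mean over all tested compounds plus 3 SD, cut at about 21% in these data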;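 also: 0% = DMSO only wells and 100% = clavulanate BLA inhibitor control wells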
Target sequence (Q99836 whole entry, looked up): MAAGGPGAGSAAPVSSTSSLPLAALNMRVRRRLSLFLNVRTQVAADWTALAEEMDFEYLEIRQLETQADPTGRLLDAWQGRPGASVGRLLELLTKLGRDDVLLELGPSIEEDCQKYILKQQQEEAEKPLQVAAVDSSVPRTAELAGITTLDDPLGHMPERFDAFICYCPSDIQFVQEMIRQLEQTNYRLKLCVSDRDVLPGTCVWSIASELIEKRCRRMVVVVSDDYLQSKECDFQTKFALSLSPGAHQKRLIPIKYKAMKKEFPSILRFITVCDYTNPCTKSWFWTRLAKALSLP
Target sequence (Q9NR96 whole entry, looked up): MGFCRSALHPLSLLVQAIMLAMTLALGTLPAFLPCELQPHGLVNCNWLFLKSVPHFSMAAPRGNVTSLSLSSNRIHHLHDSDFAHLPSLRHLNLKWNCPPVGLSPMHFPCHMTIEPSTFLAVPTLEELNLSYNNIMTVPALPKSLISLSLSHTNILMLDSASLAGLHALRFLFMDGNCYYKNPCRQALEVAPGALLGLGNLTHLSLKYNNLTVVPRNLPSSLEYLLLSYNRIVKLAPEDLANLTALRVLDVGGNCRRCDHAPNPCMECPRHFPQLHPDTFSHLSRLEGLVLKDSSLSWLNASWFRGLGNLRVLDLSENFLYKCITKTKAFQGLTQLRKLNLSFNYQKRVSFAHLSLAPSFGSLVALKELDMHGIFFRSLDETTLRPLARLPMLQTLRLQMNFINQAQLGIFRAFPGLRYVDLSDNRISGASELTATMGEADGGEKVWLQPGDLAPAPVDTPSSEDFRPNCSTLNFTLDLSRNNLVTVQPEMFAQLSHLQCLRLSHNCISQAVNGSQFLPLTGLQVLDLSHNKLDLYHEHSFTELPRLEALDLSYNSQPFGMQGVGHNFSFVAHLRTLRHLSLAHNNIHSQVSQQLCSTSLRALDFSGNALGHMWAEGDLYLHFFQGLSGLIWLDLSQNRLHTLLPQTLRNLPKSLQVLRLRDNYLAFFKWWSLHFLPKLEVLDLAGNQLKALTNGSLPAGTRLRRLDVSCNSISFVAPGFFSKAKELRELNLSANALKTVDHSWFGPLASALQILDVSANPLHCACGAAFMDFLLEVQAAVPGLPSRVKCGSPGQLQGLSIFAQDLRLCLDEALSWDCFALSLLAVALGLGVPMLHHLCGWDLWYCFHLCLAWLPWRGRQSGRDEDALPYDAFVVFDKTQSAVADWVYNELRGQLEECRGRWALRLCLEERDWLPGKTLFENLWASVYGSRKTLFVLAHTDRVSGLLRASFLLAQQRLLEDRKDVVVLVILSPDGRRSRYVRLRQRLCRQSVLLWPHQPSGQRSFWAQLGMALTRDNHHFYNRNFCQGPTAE
TLR4 MyD88 comp: TLR4-MyD88 interaction inhibition in cells | HeLa CL3-4 TLR4/MyD88 BLA complementation, FRET ratio | inhibition, % at 8.4 µM | 200,000 tested, 0.18% active | AID 861; in the data active = inhibition above about 25%;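 also: 0% = vehicle and 100% = reference inhibitor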
UPR CHOP act: activators of apoptotic arm of unfolded protein response (CHOP). CHO-CHOP luciferase reporter, UPR activation, luminescence; percent of tunicamycin response over DMSO baseline. activation, % at 10 µM. 330,000 tested, 0.34% active;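 active = at 10 µM dose, activation of 40% or more, normalized to positive control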;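 also: 100% = tunicamycin at 10 µg/mL and 0% = DMSO alone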
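Test system: CHO CHOP reporter cells. Input: 500 CHO-CHOP cells per well. Medium: F12 with 10% FBS. Technique: luciferase luminescence. Measure: percent activation relative to tunicamycin control. Dosing: 10 µM compound, 0.5% DMSO. Timing: 16-18 h cell attachment, then 6 h compound exposure, 37 °C.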
CHOP confirm: confirmation of CHOP induction inhibitors; 2,100 tested, 45% active; inhibition, % at 10 µM; CHO-CHOP promoter luciferase reporter, tunicamycin-induced, luminescence; shares compounds with CHOP inhibitor; AID 504437;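 active = mean of three repeat readings of reporter signal inhibition above a set limit, cut at about 70% in these data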;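 also: 0% = tunicamycin plus vehicle and 100% = wells lacking tunicamycin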
* hit, by the source's call; . = no result given. Many of the other results were omitted from the sample, so hits are more common in it than they were.

SMILES	NOD2 RIPK2 PPI	CHOP inhibitor	XBP1 UPR activ	TLR9-MyD88 inh	TLR4 MyD88 comp	UPR CHOP act	CHOP confirm
Cc1sc2ncnc(N3CCCCC3C)c2c1C (centres undefined)	-2	99*	0	-2	-6	2	70*
Cc1ccc2nc(/C(C#N)=C\c3ccc(Oc4ccc([N+](=O)[O-])cn4)cc3)[nH]c2c1	3	97*	.	4	6	.	37
CCOC(=O)c1c(NC(=O)C2=C(C)NC(=S)NC2c2ccc(CC)cc2)sc(C)c1C (centres undefined)	.	97*	3	.	2	0	57
CCOC(=O)c1ccc(-c2ccc(/C=C(\C#N)C(=O)NCc3cccs3)o2)cc1	1	105*	.	-3	1	.	14
CCCCC(CC)Cn1c(N)c(C#N)c2nc3ccccc3nc21 (centres undefined)	-1	101*	-2	-12	-40	1	133*
Cc1ccc(-c2nc3ccccc3nc2-c2ccccc2)cc1	-1	.	-3	-2	.	3	.
Cc1sc2ncnc(N3CCCC(C)C3)c2c1C (centres undefined)	1	37	-1	1	-2	-1	.
Cc1ccc(NCC(=O)N/N=C/c2cccc(Oc3ccccc3)c2)cc1	-6	101*	-3	-10	9	2	85*
Cc1cc2c(cc1C)CSC(c1c(O)ccc3ccccc13)SC2	-8	112*	13	11	0	-1	116*
OC(c1cccc(OCc2ccccc2)c1)c1nnc(-c2ccccc2)o1 (centres undefined)	5	111*	1	2	4	2	106*
O=C(Nc1ccc(Oc2ccccc2)cc1)C1CCN(c2c3c(nc4ncnn24)CCC3)CC1	3	104*	7	-1	-4	7	92*
Cc1ccc(-c2cc(-c3ccccc3Cl)[nH]n2)c(O)c1	0	-23	2	2	5	3	.
COc1ccc(Br)cc1CN1CCCCCC1	4	.	-1	-6	.	0	.
Cc1cccc(NC(=O)c2nc[nH]c2C(=O)NCC(=O)OC(C)(C)C)c1	-7	58	1	-5	.	-1	.
CC1CN(C(=O)c2ccc(Br)c(S(=O)(=O)N3CCOCC3)c2)CC(C)O1 (centres undefined)	-4	.	-2	-12	.	1	.
N#CCC(=O)N/N=C/c1cccc(Oc2ccccc2)c1	2	20	2	-10	-5	0	.
CCc1nc(SCC(=O)Nc2nccs2)c2oc3ccccc3c2n1	2	102*	21	-6	-1	-1	23
O=C(/C=C/c1ccccc1)NC(NC(=S)Nc1ccc(Cl)cc1)C(Cl)(Cl)Cl (centres undefined)	0	109*	27	-4	5	26	60
CC(C)(C)c1ccc(-c2n[nH]c(=S)n2C2CCCC2)cc1	2	107*	0	4	8	0	121*
NC(=O)c1ccc(C(F)(F)F)n(Cc2c(Cl)cccc2Cl)c1=O	15	102*	0	10	0	-1	112*
O=C(c1cccc(OCc2ccccc2)c1)N1CCOCC1	0	0	-1	6	5	1	.
Cc1ccc(S(=O)(=O)/N=C2\C=C(Nc3ccc(O)cc3)C(=O)c3ccccc32)cc1	-5	.	-7	-5	.	-2	.
COCCCN1C(=O)C(CC(=O)NCCCN(C)C)CC(C(=O)N2CCOCC2)=C1C (centres undefined)	3	.	.	.	.	.	.
COc1nc(N2CCOCC2)nc(C)c1[N+](=O)[O-]	2	21	0	-7	-1	2	.
COc1ccc(N2CCN(c3nc(-c4cccs4)nc4ccccc34)CC2)cc1	-8	0	-7	3	1	0	.
O=C(C1CCCN(S(=O)(=O)c2cccnc2)C1)N1CCn2c1nc1ccccc12 (centres undefined)	-3	9	-2	4	-8	1	.
CC(O)(CS(=O)(=O)Cc1ccc(Cl)cc1)C(=O)Nc1cccc(C(F)(F)F)c1 (centres undefined)	-13	6	-1	2	6	-2	.
